Test results taken from paper PMC3848259 (Cellular signalling, 2013).
Entries after “also recorded” stand apart in the source; their conditions may differ.

How the values were obtained:
RGS4-Gαo binding [1] = biological target: T1, RGS4-Gαo binding (Rattus norvegicus, UniProt P49799); assay: Flow Cytometry Protein Interaction Assay; conditions: read-out: FCPIA IC50, compounds 100 nM-100 μM, three independent experiments
T1 sequence (P49799 52-205 limits assumed): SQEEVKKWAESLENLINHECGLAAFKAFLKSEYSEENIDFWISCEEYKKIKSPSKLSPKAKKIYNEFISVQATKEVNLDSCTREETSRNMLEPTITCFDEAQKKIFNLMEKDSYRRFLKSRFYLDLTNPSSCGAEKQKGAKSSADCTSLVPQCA
Outline: (§1)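 Multiplexed bead assay: biotinylated MBP-Δ51 RGS4, cysteine-free Δ51 RGS4 (seven RGS-box Cys→Ala) and His-tagged RGS8 (61–198) on separate streptavidin Luminex bead sets. Buffer 50 mM HEPES pH 7.4, 100 mM NaCl, 0.1% lubrol, 1% BSA. Test compound (100 nM–100 μM) for 15 min at RT. AlexaFluor532-Gαo (30 nM final) with GDP·AlF4 and 1 mM MgCl for 30 min at RT. Read by flow cytometry; nonlinear regression.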

[2] = biological target: T2, RGS4 stimulation of Gαi1 (R178M/A326S) GTP hydrolysis (Rattus norvegicus, UniProt P49799); assay: Receptor-independent steady-state GTPase acceleration protein assay; type: biochemical; conditions: read-out: SS-GAP IC50; 200 nM Δ51 RGS4-MBP, 6 μM Gαi1 (R178M/A326S), 300 μM GTP
T2 sequence (P49799 52-205): T1 sequence (P49799 52-205 limits assumed)
Outline: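 Receptor-independent GTPase: Δ51 RGS4 (residues 52-205)-MBP with His-tagged Gαi1 R178M/A326S. Buffer: 50 mM HEPES pH 7.4, 100 mM NaCl, 0.01% Lubrol, 5 mM MgCl, 10 μg/mL BSA. Test compound in half-log steps, 100 nM–100 μM. Started with GTP; 120 min at room temperature. Quenched with HCl/malachite green plus citrate stabiliser, 20 min, then A630. IC50 by nonlinear regression; three independent experiments, duplicate wells.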

[3] = tested on: RGS4 in HEK293-FlpIn-TREx/M3R/RGS4 cells; assay: Cell-based calcium signaling assay in M3-R4 cells; set-up: species or system human; conditions: read-out: Cellular Activity IC50, Dox treated, carbachol-stimulated calcium
RGS4-Gαo binding [4] = biological target: T1, RGS4-Gαo binding; assay: FCPIA reversibility; conditions: 100 μM compound; for inhibition of RGS4-G-protein binding: FCPIA; for reversibility of RGS4 inhibition: beads washed three times, ten minute washing period
Outline: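 Biotinylated RGS4 on streptavidin Luminex beads preincubated 30 min at room temperature with 100 μM test compound or DMSO, then washed three times in 50 mM HEPES pH 7.4/100 mM NaCl/0.1% lubrol/1% BSA. Beads split: one set re-dosed with 100 μM compound, other DMSO. Each then mixed with AlexaFluor 532-Gαo (30 nM final) plus GDP·AlF4/1 mM MgCl. Binding read by flow cytometry. Three independent experiments.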

RGS7 = biological target: T3, RGS7 (Homo sapiens, UniProt P49802); assay: Multiplexed FCPIA, RGS7; type: binding; conditions: 100 nM to 100 μM, RGS7 lacks cysteine residues
T3 sequence (P49802 333-448 limits assumed): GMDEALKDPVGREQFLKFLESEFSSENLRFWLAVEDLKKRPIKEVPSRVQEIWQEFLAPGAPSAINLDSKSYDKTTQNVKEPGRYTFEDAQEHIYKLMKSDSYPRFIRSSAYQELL

RGS4 (-Cys) = RGS4 (-Cys) (Homo sapiens, UniProt P49798, C132A/C148A/C183A/C197A/C204A/C71A/C95A); assay: Multiplexed FCPIA, RGS4 lacking cysteines; type: binding
Chain of RGS4 (-Cys) (P49798 52-205 C71A/C95A/C132A/C148A/C183A/C197A/C204A limits assumed, species assumed): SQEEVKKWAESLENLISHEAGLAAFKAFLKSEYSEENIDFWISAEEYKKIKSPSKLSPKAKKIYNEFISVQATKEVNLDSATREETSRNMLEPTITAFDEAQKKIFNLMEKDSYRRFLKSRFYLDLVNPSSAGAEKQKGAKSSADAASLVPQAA
Outline: as §1

RGS8 = biological target: T4, RGS8 (Homo sapiens, UniProt P57771); assay: Multiplexed FCPIA, RGS8; type: binding
T4 sequence (P57771 61-198 isoform P57771-2): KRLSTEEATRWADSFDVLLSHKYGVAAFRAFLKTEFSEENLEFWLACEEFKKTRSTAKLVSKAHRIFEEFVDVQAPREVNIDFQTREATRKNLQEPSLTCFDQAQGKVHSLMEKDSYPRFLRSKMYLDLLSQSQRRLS
Outline: as §1

RGS19 = biological target: T5, RGS19 (Homo sapiens, UniProt P49795); assay: Multiplexed FCPIA, RGS19; type: binding; conditions: 100 nM to 100 μM
T5 sequence (P49795 1-206 limits assumed): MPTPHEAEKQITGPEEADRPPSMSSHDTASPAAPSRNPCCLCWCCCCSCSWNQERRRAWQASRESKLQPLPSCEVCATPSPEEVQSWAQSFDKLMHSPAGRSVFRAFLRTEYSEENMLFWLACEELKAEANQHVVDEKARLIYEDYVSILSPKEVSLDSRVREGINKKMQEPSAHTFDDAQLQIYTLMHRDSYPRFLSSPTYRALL
Outline: (§2)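 Biotinylated RGS proteins (RGS16 full-length, RGS19 ΔC11, both MBP fusions) were each coupled to separate streptavidin Luminex bead sets and pooled per well. Buffer: 50 mM HEPES pH 7.4, 100 mM NaCl, 0.1% lubrol, 1% BSA. Test compound (100 nM–100 μM) or DMSO added for 15 min at room temperature. AlexaFluor 532-Gαo (30 nM final) with GDP·AlF4/1 mM MgCl added for 30 min. Flow-cytometric binding read; nonlinear regression.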

RGS16 = biological target: T6, RGS16 (Homo sapiens, UniProt O15492); assay: Multiplexed FCPIA, RGS16; type: binding; conditions: 100 nM to 100 μM
T6 sequence (O15492 1-202): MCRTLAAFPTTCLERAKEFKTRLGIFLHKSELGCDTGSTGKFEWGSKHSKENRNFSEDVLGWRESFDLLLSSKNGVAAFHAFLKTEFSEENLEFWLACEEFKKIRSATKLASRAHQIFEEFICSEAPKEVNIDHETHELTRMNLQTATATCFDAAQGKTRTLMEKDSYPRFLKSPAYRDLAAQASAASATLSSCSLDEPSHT
Outline: as §2

SMILES | IC50 (RGS4-Gαo binding [1]) | IC50 [2] | IC50 [3] | inhibition of RGS4-G-protein binding (RGS4-Gαo binding [4]) | reversibility of RGS4 inhibition (RGS4-Gαo binding [4]) | activity towards RGS7 (RGS7) | Inhibition of Gα binding to RGS4 (-Cys) (RGS4 (-Cys)) | Inhibition of Gα binding to RGS8 (RGS8) | potency difference RGS4 versus RGS19 (RGS19) | activity against RGS16 (RGS16)
Cc1ccc(/C=C2\C(=O)NC(=S)N(c3ccc(F)cc3)C2=O)s1 [CID 1389577] | 18.3 µM | 10.9 µM | 15 µM | greater than 85% | more than 50% | showed activity towards RGS7; also recorded: activity was observed | – | – | – | –
Br.CN1CCc2cc(O)cc3c2[C@H]1Cc1ccc(O)c(O)c1-3 [CID 11957531] | – | – | – | – | – | – | Inhibition of Gα binding to RGS4 (-Cys) or RGS8 occurred | Inhibition of Gα binding to RGS4 (-Cys) or RGS8 occurred | – | –
CN1C(=O)/C(=C\c2ccc(Br)s2)C(=O)NC1=S [CID 1777233] | 15.3 µM | 9.4 µM | 20 µM | greater than 85% | more than 50% | – | – | – | 2 fold | –
O=C1NC(=S)N(c2ccccc2F)C(=O)/C1=C\c1cccs1 [CID 1905297] | 27.9 µM | 35.6 µM | 23.8 µM | greater than 85% | more than 50% | – | – | – | – | –
O=C1N=c2ccccc2=C1c1c(O)n(-c2cccc(F)c2)[nH]c1=O [CID 5428579] | 8.2 µM | 55.8 µM | 35.5 µM | greater than 85% | more than 50% | showed activity towards RGS7; also recorded: activity was observed | – | – | – | activity was observed
Br.CCCN1CCc2cc(O)cc3c2[C@H]1Cc1ccc(O)c(O)c1-3 [CID 10069059] | – | – | – | – | – | – | Inhibition of Gα binding to RGS4 (-Cys) or RGS8 occurred | Inhibition of Gα binding to RGS4 (-Cys) or RGS8 occurred | – | –
COc1ccc(NC(=O)/C(Cl)=C(/Cl)[S+]([O-])Cc2ccccc2)cn1 (stereo not drawn) [CID 1472216] | 1.7 ± 0.5 µM | 1.6 ± 0.4 µM | – | – | – | – | – | – | – | –
